We go through 3 molecules from ChEMBL document CHEMBL3997832, “Development of MBRI-001, a deuterium-substituted plinabulin derivative as a potent anti-cancer agent” (Bioorg Med Chem Lett, 2017).

For data set [1], the system named is NCI-H460. In words: Antitumor activity against human NCI-H460 cells xenografted in nude mouse assessed as tumor growth inhibition at 3 mg/kg, iv administered every 2 days for 21 days relative to vehicle-treated control. The format is functional. The settings on record: read-out: TGI. The essentials:
(§1)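 NCI-H460 xenografts in nude mice, dosed intravenously at 3, 6 or 12 mg/kg every two days for 21 consecutive days (Q3D7); docetaxel 10 mg/kg as positive control. Tumor volumes followed, tumors excised and weighed at end of dosing; inhibitory rate calculated versus vehicle group; mean ± SD.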

The nature of data set [2]: Metabolic stability in rat plasma assessed as esterase-mediated amide bond hydrolysis at 1 uM measured up to 100 mins by LC-MS/MS analysis. The format is ADME. The settings on record: isolated protein.
Data set [3] relates to Mus musculus. In words: Toxicity in nude mouse xenografted with human NCI-H460 cells assessed as decrease in body weight at 3 to 12 mg/kg, iv administered every 2 days for 21 days. The note with it: in vivo. The format is organism-based. The essentials: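 Nude mice bearing NCI-H460 xenografts dosed intravenously at 3, 6 or 12 mg/kg every two days for 21 days (Q3D7). Body weights recorded over the dosing period; mean ± SD.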

A short description of data set [4]: Cmax in Wistar rat at 5 mg/kg, iv. Format: ADME, organism-based. On the set-up: dose 5 mg/kg, route intravenous. The settings on record: in vivo. The essentials:
(§2)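 Wistar rats, single intravenous dose of 5 mg·kg⁻¹, n=5; plasma concentration–time profile sampled, mean ± SD. Parameters (ke, t1/2, Tmax, Cmax, AUClast, AUC0–∞, Vz, CL, MRT) derived from the plasma curve.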

The subject of data set [5] is NCI-H460. Description: Antitumor activity against human NCI-H460 cells xenografted in nude mouse assessed as tumor growth inhibition at 6 mg/kg, iv administered every 2 days for 21 days relative to vehicle-treated control. The format is functional. The settings on record: read-out: TGI. Put shortly:
as §1
On the technique in general: A xenograft is tissue or cells of one species grown in another, often human tumour cells in immunodeficient mice.

Data set [6] relates to NCI-H460. In words: Cytotoxicity against human NCI-H460 cells assessed as decrease in cell viability after 72 hrs by MTT assay. The format is functional, cell-based. The settings on record: NCI-H460, 72 h.
The nature of data set [7]: Metabolic stability in rat liver microsomes assessed as esterase-mediated amide bond hydrolysis at 2 uM measured up to 150 mins by LC-MS/MS analysis. Format: ADME. The settings on record: 2.5 h. Background: Liver microsomes are vesicles of endoplasmic reticulum, rich in cytochrome P450 enzymes.
A short description of data set [8]: Drug uptake in tumor of nude mouse xenografted with human NCI-H460 cells at 12 mg/kg, iv administered every 2 days for 21 days. The format is ADME, organism-based, Neoplasm. The note with it: read-out: Drug uptake. Put shortly: (§3)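 Nude mice bearing NCI-H460 xenografts given compound intravenously at 3, 6 or 12 mg/kg every two days for 21 days. Concentration in excised tumor tissue measured at end of treatment, expressed as ng/g.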

Data set [9] is described as follows: Elimination rate constant in Wistar rat at 5 mg/kg, iv. Format: ADME, organism-based. The note with it: in vivo. The essentials:
as §2

Data set [10] in a line: Observed apparent volume of distribution in Wistar rat at 5 mg/kg, iv. The format is ADME, organism-based. The settings on record: in vivo, read-out: Vz. Put shortly:
as §2

A short description of data set [11]: Observed clearance in Wistar rat at 5 mg/kg, iv. The settings on record: in vivo. The format is ADME, organism-based. The essentials: as §2
A further data set relates to Jurkat. In words: Cytotoxicity against human Jurkat cells assessed as decrease in cell viability after 72 hrs by MTT assay. The format is functional, cell-based. For orientation: Formazan colour is commonly taken as a measure of viable cells.
Data set [12] can be described thus: AUClast in Wistar rat at 5 mg/kg, iv. The note with it: in vivo. On the set-up: dose 5 mg/kg, route intravenous, time 0 - last. The format is ADME, organism-based. Put shortly: as §2
A short description of data set [13]: Half life in Wistar rat at 5 mg/kg, iv. Format: ADME, organism-based. The note with it: in vivo. Put shortly: as §2
A short description of data set [14]: Drug uptake in tumor of nude mouse xenografted with human NCI-H460 cells at 3 mg/kg, iv administered every 2 days for 21 days. The format is ADME, organism-based, Neoplasm. The note with it: read-out: Drug uptake. The essentials:
as §3

Data set [15] can be described thus: Drug uptake in tumor of nude mouse xenografted with human NCI-H460 cells at 6 mg/kg, iv administered every 2 days for 21 days. The format is ADME, organism-based, Neoplasm. The note with it: read-out: Drug uptake. Put shortly:
as §3

Data set [16] is described as follows: MRTlast in Wistar rat at 5 mg/kg, iv. The settings on record: in vivo. Format: ADME, organism-based. The essentials: as §2
Data set [17] in a line: Observed AUC (0 to infinity) in Wistar rat at 5 mg/kg, iv. Format: ADME, organism-based. On the set-up: dose 5 mg/kg, time infinity, route intravenous. The settings on record: in vivo. The essentials: as §2
A short description of data set [18]: Tmax in Wistar rat at 5 mg/kg, iv. The format is ADME, organism-based. The settings on record: in vivo. Put shortly: as §2
The test system of another data set is NCI-H446. Description: Cytotoxicity against human NCI-H446 cells assessed as decrease in cell viability after 72 hrs by MTT assay. Format: functional, cell-based. The note with it: NCI-H446, 72 h.
In data set [19] the test system is NCI-H460. In words: Antitumor activity against human NCI-H460 cells xenografted in nude mouse assessed as tumor growth inhibition at 12 mg/kg, iv administered every 2 days for 21 days relative to vehicle-treated control. The note with it: read-out: TGI. The format is functional. Put shortly:
as §1

The subject of data set [20] is Mus musculus. Description: Toxicity in nude mouse xenografted with human NCI-H460 cells assessed as decrease in body weight at 10 mg/kg, iv administered every 2 days for 21 days. The note with it: in vivo. Format: organism-based. On the set-up: scale not given: the % may be the effect or the level left. Put shortly:
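NCI-H460 lung carcinoma xenografts in nude mice, with intravenous injection every two days over 21 consecutive days (legend: Q3D7). Body weights were recorded across the administration period as a toxicity read-out. Data given as mean ± SD.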

Data set [21] deals with NCI-H460. In words: Antitumor activity against human NCI-H460 cells xenografted in nude mouse assessed as tumor growth inhibition at 10 mg/kg, iv administered every 2 days for 21 days relative to vehicle-treated control. The format is functional. The note with it: read-out: TGI. The essentials:
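Nude mice bearing human NCI-H460 lung carcinoma xenografts, dosed by intravenous injection every two days for 21 consecutive days (legend states Q3D7), alongside vehicle controls. Tumor volumes were followed over the dosing period. At the end, tumors were excised and weighed, and inhibitory rates were calculated relative to vehicle. Data given as mean ± SD.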

The subject of data set [22] is NCI-H460. Description: Antitumor activity against human NCI-H460 cells xenografted in iv dosed nude mouse assessed as tumor growth inhibition administered every 2 days for 21 days. The format is functional, organism-based. The note with it: tested as the 2H-labelled form. Put shortly: as §1

The Cmax is the maximum level reached in the sampled fluid or tissue. By IC50 is commonly meant the concentration that inhibits the measured activity by half. A word on the clearance: it is a measure of how efficiently the substance is removed, as volume per time. For orientation: AUC(0-t) means exposure summed from dosing to a finite time, without extrapolation to infinity. As usually defined, the half-life is the time needed for the level to fall by half in the phase considered. One may read the MRT last as a mean duration of stay, worked out from the concentration-time curve. As usually defined, the AUC(0-inf) is total exposure, with the tail of the curve extrapolated. For orientation: Tmax means the time at which the peak concentration occurs.

Take `[2H]/C(c1nc[nH]c1C(C)(C)C)=c1/[nH]c(=O)/c(=C/c2ccccc2)[nH]c1=O`: the inhibition in vivo at 3 mg/kg in the data set on NCI-H460 [1] is 28.8%. Besides, the Stability entry in data set [2] and in data set [7] was “Stable” throughout. In the data set on Mus musculus [3], the Activity result is “Non-Toxic”. In data set [4], this molecule had a Cmax of 7280 ng/mL. Further, the inhibition in vivo at 6 mg/kg in the data set with NCI-H460 [5] worked out at 44.8%. Also, the IC50 in the data set with NCI-H460 [6] was 33.2 nM; in the data set with Jurkat it was 4.3 nM; with NCI-H446 it was 22 nM. Also, the concentration at 21 days came to 2490 ng/g in data set [8], 316 ng/g in data set [14] and 809 ng/g in data set [15]. Further, the k el in [9] was 0.000139 s⁻¹. Also, the Vd in data set [10] worked out at 7.72 L/kg. In data set [11], this molecule had a clearance of 58.8 mL/min/kg. In data set [12], this molecule yielded an AUC(0-t) of 1520 ng·h/mL. This molecule also showed a half-life in data set [13] of 88.2 min. Also, the MRT last in [16] came to 101 min. Also, the AUC(0-inf) in [17] stood at 1520 ng·h/mL. The Tmax in data set [18] was determined as 1.2 min. The inhibition in vivo at 12 mg/kg in the data set on NCI-H460 [19] turned out to be 48%.
Consider `CC(=O)O[C@@]12CO[C@@H]1C[C@H](O)[C@@]1(C)C(=O)[C@H](O)C3=C(C)[C@@H](OC(=O)[C@H](O)[C@@H](NC(=O)OC(C)(C)C)c4ccccc4)C[C@@](O)([C@@H](OC(=O)c4ccccc4)[C@H]21)C3(C)C` [DOCETAXEL ANHYDROUS], for which the Activity with Mus musculus [20] was determined as 18.3%. The inhibition in vivo at 10 mg/kg in the data set on NCI-H460 [21] turned out to be 40%.
With `CC(C)(C)c1[nH]cnc1/C=c1\[nH]c(=O)/c(=C/c2ccccc2)[nH]c1=O` [PLINABULIN], the Stability entry in data set [2] and in data set [7] was “Stable” throughout. In data set [4], this molecule registered a Cmax of 5040 ng/mL. For the same molecule, the results for the IC50 in the data set on NCI-H460 [6], with Jurkat and with NCI-H446 were 33.9 nM, 3.3 nM and 44.2 nM, respectively. Further, the k el in data set [9] was 0.000189 s⁻¹. In [10], the Vd was found to be 11.4 L/kg. In data set [11], the clearance is 121 mL/min/kg. Moreover, the TGI entry with NCI-H460 [22] was “Dose-dependent effect”. In addition, the AUC(0-t) in data set [12] amounted to 721 ng·h/mL. In [13], this molecule had a half-life of 67.8 min. Moreover, the MRT last in [16] was determined as 30 min. This molecule registered an AUC(0-inf) in data set [17] of 723 ng·h/mL. Further, in [18], the Tmax worked out at 1.2 min.
